Legend:
Mus musculus [1] = test: Distribution of Radioactivity in kidneys of CD-1 Mice by intravenous administration of compound after 1 hr expressed as dose/gram; type: ADME, organism-based, Kidney; conditions: in vivo
Method in brief: (§1)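 Female CD-1 mice, 7 1/2 weeks old (25-29 g), fed and watered ad libitum. Agent given in physiological saline, pH adjusted to 7.4 and filtered, by lateral tail vein injection under ether anesthesia. Tissues collected at 5 min, 1 h, 4 h and 1 day. Injectate samples counted as standard; results as mean % injected dose/g with range.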

Mus musculus [2] = test: Distribution of Radioactivity in kidneys of CD-1 Mice by intravenous administration of compound after 4 hr expressed as dose/gram; type: ADME, organism-based, Kidney; conditions: in vivo; method in brief: as §1
Mus musculus [3] = test: Distribution of Radioactivity in liver of CD-1 Mice […] by intravenous administration of compound after 5 minutes expressed as dose/gram; type: ADME, organism-based; conditions: in vivo; method in brief: as §1
Mus musculus [4] = test: Distribution of Radioactivity in lungs of CD-1 Mice by intravenous administration of compound after 1 day expressed as dose/gram; type: ADME, organism-based, Lung; conditions: in vivo, 24 h; method in brief: as §1
Mus musculus [5] = test: Distribution of Radioactivity in lungs of CD-1 Mice by intravenous administration of compound after 1 hr expressed as dose/gram; type: ADME, organism-based, Lung; conditions: in vivo; method in brief: as §1
Mus musculus [6] = test: Distribution of Radioactivity in pancreas of CD-1 Mice by intravenous administration of compound after 1 hr expressed as dose/gram; type: ADME, organism-based; conditions: in vivo; method in brief: as §1
Mus musculus [7] = test: Distribution of Radioactivity in pancreas of CD-1 Mice by intravenous administration of compound after 4 hr expressed as dose/gram; type: ADME, organism-based; conditions: in vivo; method in brief: as §1
Mus musculus [8] = test: Distribution of Radioactivity in pancreas of CD-1 Mice by intravenous administration of compound after 5 minutes expressed as dose/gram; type: ADME, organism-based; conditions: in vivo; method in brief: as §1
Mus musculus [9] = test: Distribution of Radioactivity in small intestine of CD-1 Mice by intravenous administration of compound after 1 hr expressed as dose/gram; type: ADME, organism-based; conditions: in vivo; method in brief: as §1
Mus musculus [10] = test: Distribution of Radioactivity in stomach of CD-1 Mice by intravenous administration of compound after 4 hr expressed as dose/gram; type: ADME, organism-based; conditions: in vivo
Method in brief: (§2)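 Female CD-1 mice, 7 1/2 weeks old (25-29 g), fed and watered ad libitum. Radiotracer in physiological saline, pH 7.4, filtered, injected via lateral tail vein under ether anesthesia. Tissues taken at 5 min, 1 h, 4 h or 1 day. Percent injected dose per gram calculated against assayed samples of the injected solution; mean with range reported.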

Mus musculus [11] = test: Distribution of Radioactivity in stomach of CD-1 Mice by intravenous administration of compound after 5 minutes expressed as dose/gram; type: ADME, organism-based; conditions: in vivo; method in brief: as §2
Mus musculus [12] = test: Distribution of Radioactivity in thymus of CD-1 Mice by intravenous administration of compound after 1 day expressed as dose/gram; type: ADME, organism-based; conditions: in vivo, 24 h; method in brief: as §2
Mus musculus [13] = test: Distribution of Radioactivity in thymus of CD-1 Mice by intravenous administration of compound after 1 hr expressed as dose/gram; type: ADME, organism-based; conditions: in vivo; method in brief: as §2
Mus musculus [14] = test: Distribution of Radioactivity in thymus of CD-1 Mice by intravenous administration of compound after 5 minutes expressed as dose/gram; type: ADME, organism-based; conditions: in vivo; method in brief: as §2
Mus musculus [15] = test: Distribution of Radioactivity in spleen of CD-1 Mice by intravenous administration of compound after 1 day expressed as dose/gram; type: ADME, organism-based; conditions: in vivo, 24 h; method in brief: as §2
Mus musculus [16] = test: Distribution of Radioactivity in spleen of CD-1 Mice by intravenous administration of compound after 1 hr expressed as dose/gram; type: ADME, organism-based; conditions: in vivo; method in brief: as §2
Mus musculus [17] = test: Distribution of Radioactivity in stomach of CD-1 Mice by intravenous administration of compound after 1 day expressed as dose/gram; type: ADME, organism-based; conditions: in vivo, 24 h; method in brief: as §2
Mus musculus [18] = test: Distribution of Radioactivity in adrenals of CD-1 Mice by intravenous administration of compound after 4 hr expressed as dose/gram; type: ADME, organism-based, Adrenal gland; conditions: in vivo; method in brief: as §1
Mus musculus [19] = test: Distribution of Radioactivity in adrenals of CD-1 Mice by intravenous administration of compound after 5 minutes expressed as dose/gram; type: ADME, organism-based, Adrenal gland; conditions: in vivo; method in brief: as §1
Mus musculus [20] = test: Distribution of Radioactivity in blood of CD-1 Mice by intravenous administration of compound after 1 day expressed as dose/gram; type: ADME, organism-based; conditions: in vivo, 24 h; method in brief: as §1
Mus musculus [21] = test: Distribution of Radioactivity in kidneys of CD-1 Mice by intravenous administration of compound after 1 day expressed as dose/gram; type: ADME, organism-based, Kidney; conditions: in vivo, 24 h; method in brief: as §1
Rattus norvegicus [22] = test: Distribution of Radioactivity in pancreas of Fisher 344 Rats by intravenous administration of compound after 5 minutes expressed as dose/gram; type: ADME, organism-based; conditions: in vivo
Method in brief: (§3)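 Female Fischer 344 rats, 10-12 weeks old (170-200 g), fed and watered ad libitum; four rats per time point. Each received ~6.3 μCi in 0.05 mL saline (pH 7.4, filtered), given by lateral tail vein under ether anesthesia. Tissues taken at 5 min, 1 h, 4 h and 1 day. Injectate standards used; values as mean % injected dose/g with range.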

Rattus norvegicus [23] = test: Distribution of Radioactivity in small intestine of Fisher 344 Rats by intravenous administration of compound after 1 hour expressed as dose/gram; type: ADME, organism-based; conditions: in vivo
Method in brief: (§4)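 Female Fischer 344 rats, 10-12 weeks old (170-200 g), food and water ad libitum; four rats per time point. About 6.3 μCi given in 0.05 mL saline (pH 7.4, filtered) by lateral tail vein under ether anesthesia. Tissues sampled at 5 min, 1 h, 4 h or 1 day. %ID/g computed from injectate standards; mean and range given.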

Rattus norvegicus [24] = test: Distribution of Radioactivity in small intestine of Fisher 344 Rats by intravenous administration of compound after 1 day expressed as dose/gram; type: ADME, organism-based; conditions: in vivo, 24 h; method in brief: as §4
Rattus norvegicus [25] = test: Distribution of Radioactivity in small intestine of Fisher 344 Rats by intravenous administration of compound after 4 hour expressed as dose/gram; type: ADME, organism-based; conditions: in vivo; method in brief: as §4
Rattus norvegicus [26] = test: Distribution of Radioactivity in small intestine of Fisher 344 Rats by intravenous administration of compound after 5 minutes expressed as dose/gram; type: ADME, organism-based; conditions: in vivo; method in brief: as §4
Rattus norvegicus [27] = test: Distribution of Radioactivity in stomach of Fisher 344 Rats by intravenous administration of compound after 1 day expressed as dose/gram; type: ADME, organism-based; conditions: in vivo, 24 h; method in brief: as §4
Rattus norvegicus [28] = test: Distribution of Radioactivity in thymus of Fisher 344 Rats by intravenous administration of compound after 1 hour expressed as dose/gram; type: ADME, organism-based; conditions: in vivo; method in brief: as §4
Rattus norvegicus [29] = test: Distribution of Radioactivity in pancreas of Fisher 344 Rats by intravenous administration of compound after 1 day expressed as dose/gram; type: ADME, organism-based; conditions: in vivo, 24 h; method in brief: as §3
Rattus norvegicus [30] = test: Distribution of Radioactivity in adrenals of Fisher 344 Rats by intravenous administration of compound after 4 hour expressed as dose/gram; type: ADME, organism-based, Adrenal gland; conditions: in vivo; method in brief: as §3
Rattus norvegicus [31] = test: Distribution of Radioactivity in adrenals of Fisher 344 Rats by intravenous administration of compound after 5 minutes expressed as dose/gram; type: ADME, organism-based, Adrenal gland; conditions: in vivo; method in brief: as §3
Rattus norvegicus [32] = test: Distribution of Radioactivity in blood of Fisher 344 Rats by intravenous administration of compound after 4 hour expressed as dose/gram; type: ADME, organism-based; conditions: in vivo; method in brief: as §3
Rattus norvegicus [33] = test: Distribution of Radioactivity in kidneys of Fisher 344 Rats by intravenous administration of compound after 1 day expressed as dose/gram; type: ADME, organism-based, Kidney; conditions: in vivo, 24 h; method in brief: as §3
Rattus norvegicus [34] = test: Distribution of Radioactivity in pancreas of Fisher 344 Rats by intravenous administration of compound after 4 hour expressed as dose/gram; type: ADME, organism-based; conditions: in vivo; method in brief: as §3
Rattus norvegicus [35] = test: Distribution of Radioactivity in liver of Fisher 344 Rats by intravenous administration of compound after 1 day expressed as dose/gram; type: ADME, organism-based; conditions: in vivo, 24 h; method in brief: as §3
Rattus norvegicus [36] = test: Distribution of Radioactivity in liver of Fisher 344 Rats by intravenous administration of compound after 4 hour expressed as dose/gram; type: ADME, organism-based; conditions: in vivo; method in brief: as §3
Rattus norvegicus [37] = test: Distribution of Radioactivity in liver of Fisher 344 Rats by intravenous administration of compound after 5 minutes expressed as dose/gram; type: ADME, organism-based; conditions: in vivo; method in brief: as §3
Rattus norvegicus [38] = test: Distribution of Radioactivity in lungs of Fisher 344 Rats by intravenous administration of compound after 1 day expressed as dose/gram; type: ADME, organism-based, Lung; conditions: in vivo, 24 h; method in brief: as §3

## beta-[103,106Ru]Ruthenocenylalanine
Mus musculus [1]
  Injected: 4.59%
Mus musculus [2]
  Injected: 1.321%
Mus musculus [3]
  Injected: 7.75%
Mus musculus [4]
  Injected: 0.252%
Mus musculus [5]
  Injected: 1.015%
Mus musculus [6]
  Injected: 0.247%
Mus musculus [7]
  Injected: 0.16%
Mus musculus [8]
  Injected: 1.749%
Mus musculus [9]
  Injected: 2.641%
Mus musculus [10]
  Injected: 0.166%
Mus musculus [11]
  Injected: 0.987%
Mus musculus [12]
  Injected: 0.138%
Mus musculus [13]
  Injected: 0.35%
Mus musculus [14]
  Injected: 2.579%
Mus musculus [15]
  Injected: 0.189%
Mus musculus [16]
  Injected: 0.384%
Mus musculus [17]
  Injected: 0.032%
Mus musculus [18]
  Injected: 0.786%
Mus musculus [19]
  Injected: 6.85%
Mus musculus [20]
  Injected: 0.086%
Mus musculus [21]
  Injected: 0.871%
Rattus norvegicus [22]
  Injected: 0.361%
Rattus norvegicus [23]
  Injected: 1.421%
Rattus norvegicus [24]
  Injected: 0.044%
Rattus norvegicus [25]
  Injected: 0.218%
Rattus norvegicus [26]
  Injected: 0.62%
Rattus norvegicus [27]
  Injected: 0.023%
Rattus norvegicus [28]
  Injected: 0.13%
Rattus norvegicus [29]
  Injected: 0.035%
Rattus norvegicus [30]
  Injected: 0.047%
Rattus norvegicus [31]
  Injected: 0.275%
Rattus norvegicus [32]
  Injected: 0.134%
Rattus norvegicus [33]
  Injected: 1.128%
Rattus norvegicus [34]
  Injected: 0.044%
Rattus norvegicus [35]
  Injected: 0.15%
Rattus norvegicus [36]
  Injected: 0.278%
Rattus norvegicus [37]
  Injected: 2.844%
Rattus norvegicus [38]
  Injected: 0.065%

— ChEMBL document CHEMBL1122792, “Synthesis and biological evaluation of radiolabeled beta-ruthenocenylalanine” (J Med Chem, 1984)
